Experiments:
EOL1 [1] = test: Reduction in Flt3 protein level in human EOL-1 cells at 15 uM after 24 hrs by Western blot analysis; type: functional; conditions: EOL1, 24 h
How it was run: (§1)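 Treated EoL-1 lysed in RIPA buffer, protein by Folin-Lowry, resolved on 12% SDS-PAGE; probed with rabbit polyclonal anti-FLT3 or anti-STAT5A (1:500) and anti-GAPDH (1:1000), HRP anti-rabbit secondary, chemiluminescence. Band intensities normalized to GAPDH and compared with vehicle control; mean ± SEM, three independent experiments.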

EOL1 [2] = test: Reduction in Flt3 protein level in human EOL-1 cells at 15 uM after 48 hrs by Western blot analysis; type: functional; conditions: EOL1, 48 h; how it was run: as §1
[3] = Cytotoxicity against human EOL-1 cells after 48 hrs by MTT assay; type: functional, cell-based; conditions: EOL1, 48 h
How it was run: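 Cells seeded at 5.0 × 10^4/well, preincubated 24 h at 37 °C, then exposed to 1.56–50 μM for 48 h (0.1% DMSO vehicle); MTT 4 h at 37 °C, formazan dissolved in DMSO, A578 (ref 630 nm). IC50 = lowest concentration giving 50% growth reduction vs vehicle; mean ± SEM, three independent experiments in triplicate.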

[4] = Cell cycle arrest in human EOL-1 cells assessed as accumulation at G0/G1 phase at 3 uM after 12 hrs by flow cytometry (reference value: 54 %); type: functional, cell-based; conditions: EOL1
[5] = Cell cycle arrest in human EOL-1 cells assessed as accumulation at G0/G1 phase at 4 uM after 48 hrs by flow cytometry (reference value: 54 %); type: functional, cell-based; conditions: EOL1
[6] = Antiproliferative activity against human EOL-1 cells at 4 uM after 12 hrs by trypan blue exclusion assay; type: functional, EOL1
How it was run: (§2)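 EoL-1 cells (RPMI-1640, 10% fetal calf serum, L-glutamine, penicillin/streptomycin) exposed 12 h; viable counts by trypan blue exclusion over time; growth rate (cells/h) taken as slope of cell number vs incubation time, compared with vehicle-control growth rate.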

[7] = Antiproliferative activity against human EOL-1 cells at 5 uM after 12 hrs by trypan blue exclusion assay; type: functional, EOL1; how it was run: as §2
EOL1 [8] = test: Reduction in Flt3 protein level in human EOL-1 cells at 3 uM after 12 hrs by Western blot analysis; type: functional; conditions: EOL1, 12 h; how it was run: as §1
[9] = Cell cycle arrest in human EOL-1 cells assessed as accumulation at G0/G1 phase after 12 hrs by flow cytometry relative to control; conditions: EOL1
EOL1 [10] = test: Reduction in STAT5A protein level in human EOL-1 cells after 12 hrs by Western blot analysis; type: functional, cell-based; how it was run: as §1
EOL1 [11] = test: Reduction in Flt3 protein level in human EOL-1 cells at 4 uM after 24 hrs by Western blot analysis; type: functional; conditions: EOL1, 24 h; how it was run: as §1
EOL1 [12] = test: Reduction in STAT5A protein level in human EOL-1 cells at 5 uM after 12 hrs by Western blot analysis; type: functional; conditions: EOL1, 12 h; how it was run: as §1
EOL1 [13] = test: Reduction in STAT5A protein level in human EOL-1 cells at 3 uM after 12 hrs by Western blot analysis; type: functional; conditions: EOL1, 12 h; how it was run: as §1
[14] = Cell cycle arrest in human EOL-1 cells assessed as accumulation at G0/G1 phase at 4 uM after 12 hrs by flow cytometry (reference value: 54 %); type: functional, cell-based; conditions: EOL1
EOL1 [15] = test: Reduction in Flt3 protein level in human EOL-1 cells at 5 uM after 12 hrs by Western blot analysis; type: functional; conditions: EOL1, 12 h; how it was run: as §1
EOL1 [16] = test: Reduction in Flt3 protein level in human EOL-1 cells at 4 uM after 12 hrs by Western blot analysis; type: functional; conditions: EOL1, 12 h; how it was run: as §1
EOL1 [17] = test: Reduction in Flt3 protein level in human EOL-1 cells at 4 uM after 48 hrs by Western blot analysis; type: functional; conditions: EOL1, 48 h; how it was run: as §1
[18] = Cell cycle arrest in human EOL-1 cells assessed as accumulation at G0/G1 phase at 5 uM after 12 hrs by flow cytometry (reference value: 54 %); type: functional, cell-based; conditions: EOL1
EOL1 [19] = test: Reduction in STAT5A protein level in human EOL-1 cells at 4 uM after 12 hrs by Western blot analysis; type: functional; conditions: EOL1, 12 h; how it was run: as §1
[20] = Antiproliferative activity against human EOL-1 cells at 3 uM after 12 hrs by trypan blue exclusion assay; type: functional, EOL1; how it was run: as §2
EOL1 [21] = test: Reduction in Flt3 protein level in human EOL-1 cells after 12 hrs by Western blot analysis; type: functional, cell-based; how it was run: as §1
[22] = Cell cycle arrest in human EOL-1 cells assessed as accumulation at G0/G1 phase at 4 uM after 24 hrs by flow cytometry (reference value: 54 %); type: functional, cell-based; conditions: EOL1
EOL1 [23] = test: Reduction in Flt3 protein level in human EOL-1 cells at 10 uM after 12 hrs by Western blot analysis; type: functional; conditions: EOL1, 12 h; how it was run: as §1
EOL1 [24] = test: Reduction in Flt3 protein level in human EOL-1 cells at 10 uM after 24 hrs by Western blot analysis; type: functional; conditions: EOL1, 24 h; how it was run: as §1
EOL1 [25] = test: Reduction in Flt3 protein level in human EOL-1 cells at 10 uM after 48 hrs by Western blot analysis; type: functional; conditions: EOL1, 48 h; how it was run: as §1

## O=C(/C=C/c1ccc(O)cc1)CC(=O)/C=C/c1ccc(O)cc1 [BISDEMETHOXYCURCUMIN]
EOL1 [1]
  inhibition at 15 µM: 26%
EOL1 [2]
  inhibition at 15 µM: 3%
[3]
  IC50: 22.3 µM

## COc1cc(/C=C/C(=O)CC(=O)/C=C/c2ccc(O)c(OC)c2)ccc1O [CURCUMIN]
[4]
  Activity: 66%
[5]
  Activity: 54%
[6]
  Activity: 25%
[7]
  Activity: 58%
EOL1 [8]
  inhibition at 3 µM: 17%
[9]
  Activity: Dose-dependent effect
EOL1 [10]
  inhibition: Dose-dependent effect
EOL1 [11]
  inhibition at 4 µM: 33%
EOL1 [12]
  inhibition at 5 µM: 82%
EOL1 [13]
  inhibition at 3 µM: 13%
[14]
  Activity: 71%
EOL1 [15]
  inhibition at 5 µM: 70%
[3]
  IC50: 6.7 µM
EOL1 [16]
  inhibition at 4 µM: 37%
EOL1 [17]
  inhibition at 4 µM: 12%
[18]
  Activity: 75%
EOL1 [19]
  inhibition at 4 µM: 44%
[20]
  Activity: 17%
EOL1 [21]
  inhibition: Dose-dependent effect
[22]
  Activity: 58%

## COc1cc(/C=C/C(O)=C/C(=O)/C=C/c2ccc(O)cc2)ccc1O [DEMETHOXYCURCUMIN]
EOL1 [23]
  inhibition at 10 µM: 4%
EOL1 [24]
  inhibition at 10 µM: 32%
EOL1 [25]
  inhibition at 10 µM: 46%
[3]
  IC50: 15.6 µM

From ChEMBL document CHEMBL3232947, “Inhibitory effect of turmeric curcuminoids on FLT3 expression and cell cycle arrest in the FLT3-overexpressing EoL-1 leukemic cell line” (J Nat Prod, 2014)
